Measured values reported in publication PMC7238799 (Pulmonary Circulation, 2020).

How the values were obtained:
[1] = tested on: healthy subjects; test: Single ascending dose; type: in vivo, human
Outline: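 Subjects received a single oral dose of test compound or identical-appearing placebo capsule and were kept as in-patients. Over seven days, adverse events, vital signs, 12-lead ECG and safety labs (serum chemistry, hematology, urinalysis) were assessed at multiple time points. Data were summarized descriptively by treatment group.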

[2] = Multiple ascending dose; type: in vivo, human; conditions: for Accumulation in plasma exposure (AUC): approximate
Outline: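 Healthy subjects were randomized to test compound or placebo by oral immediate-release capsule in the fasted state. In Cohorts 1–2 (2:1), 50 µg QD escalated to 100, 200, 300 and 400 µg every sixth day if tolerated. In Cohort 3 (4:1), 10 µg BID escalated to 20, 30, 40, 50 and 70 µg. K₂EDTA blood was drawn pre-dose and 0.25–24 h post-dose.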

[3] = tested on: rat monocrotaline model of PAH; conditions: oral; cited from earlier work
[4] = total ralinepag, all single doses, n = 24
[5] = 10 µg BID, steady state, n = 20, mean (SD)
[6] = 30 µg QD, steady state, n = 3, mean (SD)
[7] = 40 µg BID, steady state, n = 9, mean (SD)
[8] = 50 µg BID, steady state, n = 6, mean (SD)
[9] = 50 µg QD, steady state, n = 16, mean (SD)
[10] = 100 µg QD, steady state, n = 7, mean (SD)
[11] = 300 µg QD, steady state, single subject
[12] = 400 µg QD, near steady-state (Day 21, first day at this dose), single subject

SMILES: O=C(O)COC[C@H]1CC[C@H](COC(=O)N(c2ccccc2)c2ccc(Cl)cc2)CC1 [ralinepag]
- SAEs recorded ([1]; any doses tested): no SAEs
- Vital signs, ECGs, safety laboratory tests ([1]; any single dose level): no clinically significant safety issues
- Abdominal pain, subjects (%) ([1]; single oral dose 30 µg, n = 6): 0
- Flushing, subjects (%) ([1]; single oral dose 30 µg, n = 6): 0
- Headache, subjects (%) ([1]; single oral dose 30 µg, n = 6): 2 (33.3%)
- Nausea, subjects (%) ([1]; single oral dose 30 µg, n = 6): 0
- Number of AEs reported ([1]; single oral dose 30 µg, n = 6): 2
- Pain in jaw, subjects (%) ([1]; single oral dose 30 µg, n = 6): 0
- Total (%) subjects with at least one AE ([1]; single oral dose 30 µg, n = 6): 2 (33.3%)
- Vomiting, subjects (%) ([1]; single oral dose 30 µg, n = 6): 0
- Abdominal pain, subjects (%) ([1]; single oral dose 50 µg, n = 6): 1 (16.7%)
- Flushing, subjects (%) ([1]; single oral dose 50 µg, n = 6): 0
- Headache, subjects (%) ([1]; single oral dose 50 µg, n = 6): 5 (83.3%)
- Nausea, subjects (%) ([1]; single oral dose 50 µg, n = 6): 1 (16.7%)
- Number of AEs reported ([1]; single oral dose 50 µg, n = 6): 11
- Pain in jaw, subjects (%) ([1]; single oral dose 50 µg, n = 6): 2 (33.3%)
- Total (%) subjects with at least one AE ([1]; single oral dose 50 µg, n = 6): 5 (83.3%)
- Vomiting, subjects (%) ([1]; single oral dose 50 µg, n = 6): 0
- Abdominal pain, subjects (%) ([1]; single oral dose 100 µg, n = 6): 1 (16.7%)
- Flushing, subjects (%) ([1]; single oral dose 100 µg, n = 6): 1 (16.7%)
- Headache, subjects (%) ([1]; single oral dose 100 µg, n = 6): 5 (83.3%)
- Nausea, subjects (%) ([1]; single oral dose 100 µg, n = 6): 2 (33.3%)
- Number of AEs reported ([1]; single oral dose 100 µg, n = 6): 17
- Pain in jaw, subjects (%) ([1]; single oral dose 100 µg, n = 6): 3 (50.0%)
- Total (%) subjects with at least one AE ([1]; single oral dose 100 µg, n = 6): 6 (100%)
- Vomiting, subjects (%) ([1]; single oral dose 100 µg, n = 6): 2 (33.3%)
- Tolerability of the 200 µg single dose ([1]; single oral dose 200 µg): not at 200 µg due to AEs of nausea and vomiting
- Flushing, subjects (%) ([1]; single oral dose 200 µg, n = 6): 1 (16.7%)
- Headache, subjects (%) ([1]; single oral dose 200 µg, n = 6): 5 (83.3%)
- Nausea, subjects (%) ([1]; single oral dose 200 µg, n = 6): 3 (50.0%)
- Number of AEs reported ([1]; single oral dose 200 µg, n = 6): 21
- Pain in jaw, subjects (%) ([1]; single oral dose 200 µg, n = 6): 1 (16.7%)
- Total (%) subjects with at least one AE ([1]; single oral dose 200 µg, n = 6): 6 (100%)
- Vomiting, subjects (%) ([1]; single oral dose 200 µg, n = 6): 6 (100%)
- Tolerated single dose ([1]; single oral dose, IR capsule, healthy subjects): up to 100 µg
- Abdominal pain, subjects (%) [1, 4]: 3 (12.5%)
- Flushing, subjects (%) [1, 4]: 2 (8.3%)
- Headache, subjects (%) [1, 4]: 17 (70.8%)
- Nausea, subjects (%) [1, 4]: 6 (25.0%)
- Number of AEs reported [1, 4]: 51
- Pain in jaw, subjects (%) [1, 4]: 6 (25.0%)
- Total (%) subjects with at least one AE [1, 4]: 19 (79.2%)
- Vomiting, subjects (%) [1, 4]: 8 (33.3%)
- Mean steady-state accumulation of total plasma exposure (AUC) ([2]; 10 µg BID): 2.64 fold
- Accumulation ratio Rac(Cmax) [2, 5]: 2.07 (0.40)
- PTR (peak-to-trough plasma concentration ratio) [2, 5]: 2.04 (0.32)
- PTR (peak-to-trough plasma concentration ratio) ([2]; 20 µg BID, steady state, n = 20, mean (SD)): 1.97 (0.26)
- PTR (peak-to-trough plasma concentration ratio) ([2]; 30 µg BID, steady state, n = 10, mean (SD)): 1.95 (0.22)
- Ctrough,ss [2, 6]: 0.72 (0.20) ng/mL
- PTR (peak-to-trough plasma concentration ratio) [2, 6]: 3.34 (1.20)
- Ctrough,ss [2, 7]: 1.51 (0.57) ng/mL
- PTR (peak-to-trough plasma concentration ratio) [2, 7]: 2.28 (0.40)
- Ctrough,ss [2, 8]: 2.32 (0.78) ng/mL
- PTR (peak-to-trough plasma concentration ratio) [2, 8]: 2.00 (0.43)
- Mean EHL ([2]; 50 µg QD): 18.4 h
- Mean steady-state accumulation of total plasma exposure (AUC) ([2]; 50 µg QD): 1.69 fold
- Accumulation ratio Rac(AUC) [2, 9]: 1.69 (0.24)
- Accumulation ratio Rac(Cmax) [2, 9]: 1.54 (0.31)
- Ctrough,ss [2, 9]: 0.76 (0.37) ng/mL
- PTR (peak-to-trough plasma concentration ratio) [2, 9]: 4.33 (2.12)
- PTR (peak-to-trough plasma concentration ratio) ([2]; 70 µg BID, steady state, single subject): 2.36
- Ctrough,ss [2, 10]: 1.39 (0.68) ng/mL
- PTR (peak-to-trough plasma concentration ratio) [2, 10]: 4.49 (2.66)
- Ctrough,ss [2, 11]: 5.14 ng/mL
- PTR (peak-to-trough plasma concentration ratio) [2, 11]: 3.42
- Ctrough,ss [2, 12]: 6.13 ng/mL
- PTR (peak-to-trough plasma concentration ratio) [2, 12]: 3.70
- Dose proportionality of Cmax,ss, Ctrough,ss and AUC0–τ,ss ([2]; 10–50 µg BID dose range): approximately dose proportional
- Dose proportionality of Cmax,ss, Ctrough,ss and AUC0–τ,ss ([2]; 50–300 µg QD dose range): approximately dose-proportional
- Accumulation in plasma exposure (AUC) ([2]; BID (Q12 hours) dosing): ~2.6 fold
- Steady-state peak-to-trough ratio, range across doses ([2]; BID dosing, Cohort 3): 1.95–2.36
- Accumulation in plasma exposure (AUC) ([2]; QD (Q24 hours) dosing): ~1.7 fold
- Steady-state peak-to-trough ratio, range across doses ([2]; QD dosing, Cohorts 1 and 2 combined): 3.34–4.49
- Half-life ([2]; both, human, plasma, oral): 17.5 to 18.4 h
- AUC ([2]; human, plasma, oral, 10 ug, AUC0–τ, 10 µg BID, Study Day 1 (non-steady-state), τ 12 h, n = 20, mean (SD)): 2.51 ng·h/mL
- AUC ([2]; human, plasma, oral, 10 ug, AUC0–τ,ss, 10 µg BID, steady state, τ 12 h, n = 20, mean (SD)): 6.68 ng·h/mL
- Cmax ([2]; human, plasma, oral, 10 ug, Cmax, 10 µg BID, Study Day 1 (non-steady-state), n = 20, mean (SD)): 0.412 ng/mL
- Cmax ([2]; human, plasma, oral, 10 ug, Cmax,ss, 10 µg BID, steady state, n = 20, mean (SD)): 0.86 ng/mL
- Tmax ([2]; human, plasma, oral, 10 ug, Tmax, 10 µg BID, Study Day 1 (non-steady-state), n = 20, median (min–max)): 1 h
- Tmax ([2]; human, plasma, oral, 10 ug, Tmax,ss, 10 µg BID, steady state, n = 20, median (min–max)): 1 h
- Cmax ([2]; human, plasma, oral, 20 ug, Cmax,ss, 20 µg BID, steady state, n = 20, mean (SD)): 1.8 ng/mL
- AUC ([2]; human, plasma, oral, 30 ug, AUC0-τ,ss, 30 µg QD, steady state, τ 24 h, n = 3, mean (SD)): 24.8 ng·h/mL
- Cmax ([2]; human, plasma, oral, 30 ug, Cmax,ss, 30 µg BID, steady state, n = 10, mean (SD)): 2.12 ng/mL
- Cmax ([2]; human, plasma, oral, 30 ug, Cmax,ss, 30 µg QD, steady state, n = 3, mean (SD)): 2.29 ng/mL
- Tmax ([2]; human, plasma, oral, 30 ug, Tmax,ss, 30 µg QD, steady state, n = 3, median (min – max)): 1 h
- Cmax ([2]; human, plasma, oral, 40 ug, Cmax,ss, 40 µg BID, steady state, n = 9, mean (SD)): 3.31 ng/mL
- AUC ([2]; human, plasma, oral, 50 ug, AUC0-τ, 50 µg QD, Study Day 1 (non-steady-state), τ 24 h, n = 20, mean (SD)): 15.9 ng·h/mL
- AUC ([2]; human, plasma, oral, 50 ug, AUC0-τ,ss, 50 µg QD, steady state, τ 24 h, n = 16, mean (SD)): 26.2 ng·h/mL
- AUC ([2]; human, plasma, oral, 50 ug, AUC0–τ,ss, 50 µg BID, steady state, τ 12 h, n = 6, mean (SD)): 36 ng·h/mL
- Cmax ([2]; human, plasma, oral, 50 ug, Cmax, 50 µg QD, Study Day 1 (non-steady-state), n = 20, mean (SD)): 1.88 ng/mL
- Cmax ([2]; human, plasma, oral, 50 ug, Cmax,ss, 50 µg BID, steady state, n = 6, mean (SD)): 4.43 ng/mL
- Cmax ([2]; human, plasma, oral, 50 ug, Cmax,ss, 50 µg QD, steady state, n = 16, mean (SD)): 2.74 ng/mL
- Tmax ([2]; human, plasma, oral, 50 ug, Tmax, 50 µg QD, Study Day 1 (non-steady-state), n = 20, median (min – max)): 2 h
- Tmax ([2]; human, plasma, oral, 50 ug, Tmax,ss, 50 µg BID, steady state, n = 6, median (min–max)): 1.25 h
- Tmax ([2]; human, plasma, oral, 50 ug, Tmax,ss, 50 µg QD, steady state, n = 16, median (min – max)): 1.25 h
- AUC ([2]; human, plasma, oral, 70 ug, AUC0–τ,ss, 70 µg BID, steady state, τ 12 h, single subject): 25.2 ng·h/mL
- Cmax ([2]; human, plasma, oral, 70 ug, Cmax,ss, 70 µg BID, steady state, single subject): 4.22 ng/mL
- Tmax ([2]; human, plasma, oral, 70 ug, Tmax,ss, 70 µg BID, steady state, single subject): 1.5 h
- AUC ([2]; human, plasma, oral, 100 ug, AUC0-τ,ss, 100 µg QD, steady state, τ 24 h, n = 7, mean (SD)): 48.6 ng·h/mL
- Cmax ([2]; human, plasma, oral, 100 ug, Cmax,ss, 100 µg QD, steady state, n = 7, mean (SD)): 5.15 ng/mL
- Tmax ([2]; human, plasma, oral, 100 ug, Tmax,ss, 100 µg QD, steady state, n = 7, median (min – max)): 1.5 h
- AUC ([2]; human, plasma, oral, 300 ug, AUC0-τ,ss, 300 µg QD, steady state, τ 24 h, single subject): 181 ng·h/mL
- Cmax ([2]; human, plasma, oral, 300 ug, Cmax,ss, 300 µg QD, steady state, single subject): 17.6 ng/mL
- Tmax ([2]; human, plasma, oral, 300 ug, Tmax,ss, 300 µg QD, steady state, single subject): 4 h
- Efficacy in rat monocrotaline model of PAH [3]: dose-dependent oral efficacy
